Assay outcomes deposited in PubChem by several laboratories.
NR2E3 ag-1: NR2E3 (human) agonism; Q9Y5X4; GST-NR2E3/biotin-RetCOR TR-FRET, 1536-well; inhibition of corepressor binding, % at 4.78 µM; 320,000 tested, 0.12% active; AID 2300;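 active means percent inhibition above the cutoff of mean plus 3 SD of all tested compounds, set per screening campaign, cut at about 20% in these data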;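 further: 0% = DMSO wells and 100% = biotin wells as full block of FRET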
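System: GST-NR2E3 and biotin-RetCOR proteins; probe or stimulus: 7 nM biotin-RetCOR; doses: compound at 4.8 µM, single dose; schedule: Compound–protein incubation for 5 h at 4 °C; detection: time-resolved FRET; read-out: percent inhibition; controls: biotin wells as high control, 0.6% DMSO wells as low control; format: 1536-well plates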
GalR3 antagonist: blocks the human galanin receptor 3. O60755. HEK293 GalR3-CNG cAMP membrane potential fluorescence; galR3 body fused to GalR1 C-terminus. inhibition, % at 3 µM. 360,000 tested, 0.44% active. AID 651719;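 active means inhibition above the screen-wide average plus 3 SD, cut at about 13% in these data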;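 further: forskolin and galanin both at EC90 stimulate the cells; cAMP rise reported by CNG channel membrane potential dye signal; 0% = forskolin plus galanin with DMSO and 100% = forskolin alone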
Target sequence (O60755 1-299 limits assumed): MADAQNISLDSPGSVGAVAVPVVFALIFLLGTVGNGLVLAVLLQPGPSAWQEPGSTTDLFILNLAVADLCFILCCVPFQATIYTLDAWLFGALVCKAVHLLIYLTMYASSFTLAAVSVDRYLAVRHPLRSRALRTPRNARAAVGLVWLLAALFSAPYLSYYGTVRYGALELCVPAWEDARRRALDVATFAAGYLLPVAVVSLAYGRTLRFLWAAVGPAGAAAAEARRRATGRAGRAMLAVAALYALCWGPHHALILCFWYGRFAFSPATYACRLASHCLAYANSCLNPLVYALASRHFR
NR2E3 ag-2: human photoreceptor-specific nuclear receptor agonism. 360,000 tested, 0.35% active. Q9Y5X4. AID 602229. CHO-S Gal4-NCOR/VP16-NR2E3 two-hybrid, luciferase. inhibition of corepressor binding, % at 3.98 µM;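 active means inhibition above the mean of all tested compounds plus 3 SD, cut at about 70% in these data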;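 further: 0% = DMSO with NR2E3 transfected cells and 100% = cells lacking NR2E3 construct; higher means lower luciferase signal from less NR2E3 corepressor binding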
NadD inh: blocks S. aureus nicotinate mononucleotide adenylyltransferase | inhibition, % at 20 µM | 360,000 tested, 0.78% active | purified NadD enzyme, colorimetric absorbance read-out; in the data active means inhibition above about 26%
bovine MsrA act: activates bovine MsrA enzyme; purified bovine MsrA, absorbance read-out; activation, % at 10.6 µM; 360,000 tested, 0.3% active; AID 602163; in the data active means activation above about 7.5%;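 further: 0% = vehicle and 100% = reference activator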
MsrA inhibitor: inhibitors of bovine MsrA | purified bovine MsrA, absorbance read-out | inhibition, % at 15.5 µM | 360,000 tested, 0.75% active; in the data active means inhibition above about 4.5%;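 further: 0% = vehicle wells with enzyme and 100% = reference inhibitor wells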
GalR3 antag conf: confirmation of human galanin receptor 3 antagonists; shares compounds with GalR3 antagonist; HEK293 GalR3 CNG cAMP biosensor, membrane potential fluorescence; galR3 fused to GalR1 carboxy tail; challenged with forskolin and galanin at EC90; inhibition, % at 3 µM; 1,600 tested, 59% active;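 active means inhibition above the primary screen's cutoff, the mean inhibition of all screened compounds plus 3 SD, cut at about 13% in these data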;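 further: 0% = forskolin plus galanin and 100% = forskolin alone with DMSO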
CNG parental: counter-screen for GalR3 antagonists: nonspecific agonists in parental HEK-CNG cells. shares compounds with GalR3 antagonist. HEK293-CNG parental cells, cAMP membrane potential fluorescence; normalised: DMSO wells 0%, forskolin wells 100%. activation, % at 3 µM. 1,600 tested, 10% active; in the data active means activation above about 1.3%
* marks the source's active call; other numbers are inactive results; / = no result given. Rows were chosen to be rich in hits. Some 2.5% of all compounds tested hit in one or more screens of this group.

SMILES	NR2E3 ag-1	GalR3 antagonist	NR2E3 ag-2	NadD inh	bovine MsrA act	MsrA inhibitor	GalR3 antag conf	CNG parental
O=C(CCC(=O)NC1CCCCC1)NCc1ccc(F)cc1	-2	-12	-18	-8	-3	0	/	/
O=C(NC1CCCC1)c1ccccc1-c1ccccc1	1	-1	5	-4	-1	-1	/	/
C/C(CCC1CC(C)(C)OC1=O)=N\NC(N)=S (stereo not given)	3	13*	-25	0	-1	1	-1	0
CCCn1c2ccccc2c2nnc(SCc3[nH]c(=O)[nH]c3C(=O)CCCCC(=O)OCC)nc21	-28	17*	-10	7	-1	0	12	1
NNC(=O)c1cc2c(N3CCC(Cc4ccccc4)CC3)ncnc2s1	2	29*	3	23	-5	0	21*	1
COc1cc(-c2cnc3c(NC=O)cc(-c4ccccc4Cl)cn23)cc(OC)c1OC	/	19*	-9	9	-4	-1	26*	1.6*
Cc1nn(-c2ccccc2)c(Cl)c1/C=C(\CC(=O)O)c1nc2ccccc2s1	2	13*	11	5	-2	3	3	0
COc1ccc(C)cc1NC(=O)c1ccc(NS(=O)(=O)c2cccc3cccnc23)cc1	3	51*	28	13	-8	1	85*	0
CCOc1ccc(CO/N=C/c2c(C)[nH]c(=O)[nH]c2=O)cc1	2	22*	-9	-4	-2	1	21*	0
CCOc1ccc(-c2[nH]nc3c2C(c2cccnc2)C(C#N)=C(N)O3)cc1 (stereo not given)	2	16*	-17	7	1	0	-1	0
Cc1nc(CC(=O)NNS(=O)(=O)c2cccc(Cl)c2Cl)cs1	/	-1	5	-2	-7	0	/	/
Cc1cc(C)n(C(=O)COc2ccc(Cl)cc2Cl)n1	-2	14*	-15	0	0	1	16*	0
CCc1ccccc1Nc1ncnc2ccccc12	-1	-5	-13	2	-1	0	/	/
Cc1cc(C)n(-c2nc(Nc3ccccc3C)nc(-n3nc(C)cc3C)n2)n1	0	-5	/	/	/	1	/	/
O=C1N/C(=N/O)S/C1=C/c1cccc([N+](=O)[O-])c1	2	2	-55	-3	-4	3	/	/
O=C(CN1CCC(c2nc3ccccc3s2)CC1)NCc1cccs1	3	78*	29	0	-10	1	76*	1.8*
N#Cc1c(N)nc(SCc2ccccn2)c(C#N)c1-c1cccs1	-2	75*	28	4	-14	1	49*	2.5*
Cc1ccc(/C=C/C(=O)Nc2ccc(S(=O)(=O)Nc3ncccn3)cc2)cc1	-3	13*	12	1	-12	1	6	0
Cc1cccc(NS(=O)(=O)c2nnc(NC(=O)c3ccc(Cl)cc3)s2)c1	4	0	-7	6	1	3	/	/
CS(=O)(=O)c1cccc(C(=O)Nc2cccc(S(=O)(=O)N3CCCC3)c2)c1	/	-6	10	-1	-2	-1	/	/
CC1CN(c2ccc(C(=O)c3ccccc3C(=O)O)cc2[N+](=O)[O-])CC(C)O1 (stereo not given)	-2	18*	10	-4	-4	4	-1	0
O=C(CSC1=NCCS1)N1CCN(c2ccc(Cl)cc2)CC1	3	45*	3	0	2	1	46*	0
O=C(N/N=C/C=C/c1ccccc1)c1cc(C2CC2)[nH]n1	1	-5	-29	1	-6	4	/	/
CCOc1ccc(NC(=O)CCN2CCN(c3ccccc3OC)CC2)cc1	4	-3	0	-5	-4	0	/	/
COCCNc1oc(/C=C/c2ccccc2)nc1C#N	-1	-3	-78	-7	-6	5	/	/
SMILES	NR2E3 ag-1	GalR3 antagonist	NR2E3 ag-2	NadD inh	bovine MsrA act	MsrA inhibitor	GalR3 antag conf	CNG parental
Cc1[nH]c(=O)[nH]c(=O)c1S(=O)(=O)N1CCCCC1	5	-9	-8	-1	-6	-1	/	/
CCOc1ccc(NC(=O)N2CCC(C(N)=O)(N3CCCCC3)CC2)cc1	1	-4	16	-3	-7	-1	/	/
Cc1ccccc1CN1CCCC(C(=O)N2CCCCC2)C1 (stereo not given)	-4	-10	-33	-4	-7	1	/	/
Cc1[nH][nH]c(=O)c1C	2	1	3	-1	-9	-1	/	/
COc1cccc(Cn2c(NCc3ccccn3)nc3c2c(=O)n(C)c(=O)n3C)c1	/	14*	/	/	/	0	10	0
COc1cccc(-c2c(C(=O)N/N=C/c3sccc3C)nnn2-c2nonc2N)c1	-3	/	2	6	-4	3	12	-1
Nc1cc(=O)[nH]c(=O)n1-c1cccc(F)c1	-2	27*	-19	3	-2	-1	6	0
COc1ccc(NC(=O)c2ccc(-c3c(C)noc3C)c3ccoc23)cn1	/	44*	-2	-2	1	-1	8	1
O=C(N/N=C/C=C\c1ccccc1)c1cnccn1	-1	3	19	-1	-6	3	/	/
Cc1ccc(Oc2ccc(C(=O)NCc3ccncc3)cc2)cc1	/	83*	-5	3	3	2	97*	-1
O=C(c1ccc(N2CCCCC2)c([N+](=O)[O-])c1)N1CCN(S(=O)(=O)c2ccccc2)CC1	1	-4	15	7	-2	-1	/	/
Cc1ccc(CN2CCN(/N=C/c3ccc(C(F)(F)F)cc3)CC2)cc1	-1	16*	14	3	-3	1	3	0
CC1CC(c2ccccc2)NS(=O)(=O)O1 (stereo not given)	1	-1	10	-3	-5	0	/	/
COc1ccc(OCCOC(=O)c2[nH]c(C)c(C(C)=O)c2C)cc1	9	16*	19	-4	-2	1	10	-1
O=C(Nc1ccncc1)c1ccc(Cl)c(S(=O)(=O)N2CCc3ccccc32)c1	3	40*	-9	4	-8	0	61*	0
